Data set [1] in a line: Growth inhibition of human RPMI8226 cells. The format is functional. As to conditions: RPMI-8226. An outline of the steps: (§1)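 NCI 60-cell-line tumour panel. Compounds were first screened at a single concentration of 10 µM, then tested in 5-dose assays. Growth was read as the change in optical density, expressed as a percentage of control. GI50 is the concentration (µM) that halves cellular growth, and the values were taken from the NCI database.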

A short description of data set [2]: Growth inhibition of human HOP92 cells. Format: functional. As to conditions: HOP-92. An outline of the steps: as §1
The nature of data set [3]: Growth inhibition of human BT549 cells. Format: functional. As to conditions: BT-549. An outline of the steps: as §1
In another data set the test system is IGROV-1. Nature of the data set: Growth inhibition of human IGROV1 cells. Format: functional. An outline of the steps: as §1
In a further data set the test system is SNB-75. In words: Growth inhibition of human SNB75 cells. Format: functional. In a few lines:
as §1

The test system of the next data set is NCI-H522. Nature of the data set: Growth inhibition of human NCI-H522 cells. Format: functional. In a few lines: as §1
For the next data set, the system named is CAKI-1. In words: Growth inhibition of human CAKI-1 cells. Format: functional. In a few lines:
as §1

The next data set relates to SR. In words: Growth inhibition of human SR cells. Format: functional. In a few lines:
as §1

In the next data set the test system is Malme-3M. Nature of the data set: Growth inhibition of human MALME-3M cells. The format is functional. An outline of the steps:
as §1

The nature of data set [4]: Growth inhibition of human SF539 cells. Conditions: SF-539. Format: functional. In a few lines: as §1
The next data set relates to MDA-MB-435. Nature of the data set: Growth inhibition of human MDA-MB-435 cells. The format is functional. In a few lines: as §1
Another data set relates to ACHN. In words: Growth inhibition of human ACHN cells. The format is functional. An outline of the steps: as §1
In the next data set the test system is T47D. Nature of the data set: Growth inhibition of human T47D cells. Format: functional. An outline of the steps: as §1
A further data set deals with SW-620. Nature of the data set: Growth inhibition of human SW620 cells. The format is functional. In a few lines:
as §1

The nature of data set [5]: Growth inhibition of human COLO205 cells. Format: functional. As to conditions: COLO 205. In a few lines: as §1
Data set [6] is described as follows: Growth inhibition of human HCT116 cells. As to conditions: HCT-116. The format is functional. In a few lines: as §1
Data set [7] in a line: Half life in human plasma. The format is ADME, cell-free.
The subject of another data set is TK-10. In words: Growth inhibition of human TK10 cells. Format: functional. In a few lines:
as §1

Another data set concerns M14. Nature of the data set: Growth inhibition of human M14 cells. The format is functional. In a few lines: as §1
The next data set deals with MDA-MB-468. In words: Growth inhibition of human MDA-MB-468 cells. The format is functional. An outline of the steps:
as §1

A short description of data set [8]: Growth inhibition of human LOXIMVI cells. Format: functional. Conditions: LOX IMVI. An outline of the steps:
as §1

In another data set the test system is CCRF-CEM. Nature of the data set: Growth inhibition of human CCRF-CEM cells. The format is functional. In a few lines:
as §1

For a further data set, the system named is DU-145. In words: Growth inhibition of human DU145 cells. The format is functional. An outline of the steps: as §1
Data set [9] is described as follows: Growth inhibition of human RXF393 cells. The format is functional. As to conditions: RXF 393. In a few lines:
as §1

Data set [10] is described as follows: Growth inhibition of human MOLT4 cells. Format: functional. Conditions: MOLT-4. An outline of the steps: as §1
The subject of another data set is MCF7. Nature of the data set: Growth inhibition of human MCF7 cells. Format: functional. An outline of the steps:
as §1

A short description of data set [11]: Growth inhibition of human OVCAR3 cells. Conditions: OVCAR-3. The format is functional. In a few lines: as §1
Another data set deals with HL-60(TB). Nature of the data set: Growth inhibition of human HL-60(TB) cells. Format: functional. An outline of the steps: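 Tested in the NCI 60 human tumour cell line panel. Compounds were first screened at a single concentration of 10 µM, and hits were then run in a five-dose assay. Growth was read as the change in optical density, expressed as a percentage of control. GI50 is the concentration that halves cellular growth, taken from the NCI database.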

Another data set deals with K562. Nature of the data set: Growth inhibition of human K562 cells. The format is functional. In a few lines:
as §1

Molecules are shown by their SMILES.

For the compound `C=C1C(=O)O[C@H]2[C@H]1CC/C(COC(=O)NCCc1ccccn1)=C\CC[C@@]1(C)O[C@@H]21`, the GI50 in data set [1] is 8.2 µM; in data set [2] it was 2.25 µM; in data set [3], 2.6 µM; in the data set with IGROV-1 it was 14.4 µM; in the data set with SNB-75, 3.78 µM; with NCI-H522 it was 1.64 µM. For the same compound, the GI50 worked out at 2.88 µM with CAKI-1; 4.1 µM with SR; 7.52 µM in the data set with Malme-3M; 5.77 µM in data set [4]; 6.01 µM in the data set with MDA-MB-435; 2.75 µM in the data set with ACHN. Further, the GI50 came out at 6.19 µM in the data set with T47D; 3.13 µM in the data set on SW-620; 3.54 µM in [5]; 1.89 µM in [6]; 3.78 µM in the data set with TK-10; 5.58 µM in the data set on M14. Further, the GI50 was 3.22 µM in the data set with MDA-MB-468; 4.96 µM in data set [8]; 2.65 µM in the data set with CCRF-CEM; 4.59 µM in the data set with DU-145; 2.22 µM in data set [9]; 5.54 µM in data set [10]. The compound further showed a GI50 with MCF7 of 2.85 µM. In [7], this compound came in with a half-life of 1.67 h.
`C=C1C(=O)O[C@H]2[C@H]1CC/C(COC(=O)NCCN1CCCC1)=C\CC[C@@]1(C)O[C@@H]21`: the GI50 in data set [1] stood at 8.71 µM; in data set [2], 2.25 µM; in [3], 4.75 µM; in the data set with IGROV-1, 4.09 µM; in the data set on SNB-75, 18 µM; with NCI-H522, 1.78 µM. Also, the GI50 worked out at 6.86 µM in the data set with CAKI-1; 8.41 µM in data set [11]; 10.2 µM in the data set with SR; 4.18 µM with Malme-3M; 15 µM in data set [4]; 6.56 µM in the data set on MDA-MB-435. Further, the GI50 was 3.8 µM with ACHN; 4.86 µM in the data set on T47D; 3.46 µM with SW-620; 4.78 µM in data set [5]; 3.18 µM in data set [6]; 4.15 µM in the data set on HL-60(TB). The GI50 with TK-10 was 3.11 µM; in the data set with M14, 9.65 µM; in the data set on MDA-MB-468, 2.3 µM; in data set [8], 7.88 µM; in the data set on K562, 3.26 µM; in the data set with CCRF-CEM it was 2.49 µM. Moreover, the GI50 in the data set with DU-145 stood at 7.42 µM; in data set [9], 4.08 µM; in data set [10], 3.48 µM; in the data set on MCF7 it was 3.91 µM. In addition, the half-life in [7] was 1.67 h.
As for `C=C1C(=O)O[C@H]2[C@H]1CC/C(COC(=O)Nc1n[nH]c(SC)n1)=C\CC[C@@]1(C)O[C@@H]21`, the GI50 came out at 2.57 µM in data set [1]; 0.65 µM in data set [2]; 1.47 µM in [3]; 3.66 µM with IGROV-1; 1.71 µM in the data set with SNB-75; 1.26 µM in the data set on NCI-H522. The GI50 amounted to 1.99 µM in the data set on CAKI-1; 2.36 µM in the data set on SR; 2.32 µM in the data set on Malme-3M; 1.76 µM in data set [4]; 2.24 µM with MDA-MB-435; 1.75 µM in the data set on ACHN. Further, the GI50 was found to be 2.23 µM with T47D; 1.12 µM in the data set on SW-620; 1.79 µM in [5]; 1.13 µM in data set [6]; 2.51 µM with TK-10; 1.59 µM with M14. Also, the 50% growth inhibitory concentration (GI50) was 1.29 µM in the data set on MDA-MB-468; 1.95 µM in [8]; 0.62 µM in the data set on CCRF-CEM; 3.49 µM with DU-145; 0.9 µM in data set [9]; 2.32 µM in [10]. In addition, the GI50 in the data set on MCF7 is 1.33 µM. The compound further returned a half-life in data set [7] of 1.67 h.
In the case of `C=C1C(=O)O[C@H]2[C@H]1CC/C(COC(=O)NCCN1CCOCC1)=C\CC[C@@]1(C)O[C@@H]21`, the GI50 in [1] was determined as 5.72 µM; in [2], 2.3 µM; in data set [3], 4.99 µM; with IGROV-1 it was 3.49 µM; with SNB-75, 19.5 µM; in the data set with NCI-H522 it was 2.13 µM. Besides, the GI50 was 4.31 µM in the data set with CAKI-1; 6.2 µM in data set [11]; 3.65 µM in the data set with SR; 6.12 µM in the data set on Malme-3M; 14.4 µM in [4]; 5.89 µM with MDA-MB-435. Moreover, the GI50 in the data set on ACHN was found to be 3.74 µM; in the data set with T47D, 6.32 µM; in the data set on SW-620, 3.48 µM; in [5], 8.89 µM; in data set [6], 2.87 µM; in the data set on HL-60(TB) it was 3.59 µM. The GI50 in the data set on TK-10 was determined as 3.93 µM; in the data set with M14, 7.97 µM; in the data set on MDA-MB-468, 3.26 µM; in data set [8], 4.84 µM; with K562 it was 3.37 µM; in the data set on CCRF-CEM, 3.03 µM. For the same compound, the GI50 with DU-145 is 3.74 µM; in [9], 3 µM; in [10] it was 5 µM; with MCF7, 3.54 µM. For the same compound, the half-life in [7] came out at 1.67 h.
Take `C/C1=C\CC[C@@]2(C)O[C@@H]2[C@H]2OC(=O)C(CN(C)C)[C@@H]2CC1` (stereo not given in full) [DIMETHYLAMINOPARTHENOLIDE]: the GI50 in [1] was found to be 2.51 µM; in [2] it was 10 µM; in data set [3], 5.01 µM; with IGROV-1, 19.9 µM; in the data set on NCI-H522, 2.51 µM; with CAKI-1, 12.5 µM. The GI50 in data set [11] was found to be 12.5 µM; in data set [4], 2.51 µM; in the data set on MDA-MB-435 it was 7.94 µM; in the data set on ACHN it was 15.8 µM; in the data set with T47D it was 39.8 µM; with SW-620, 3.98 µM. Also, the GI50 in data set [5] turned out to be 31.6 µM; in data set [6], 5.01 µM; in the data set with HL-60(TB), 1.58 µM; with TK-10, 3.16 µM; in the data set on M14 it was 15.8 µM; in data set [8], 10 µM. For the same compound, the GI50 with K562 was found to be 2.51 µM; in the data set on CCRF-CEM it was 1.99 µM; in the data set with DU-145, 5.01 µM; in [9], 15.8 µM; in data set [10], 3.16 µM; in the data set with MCF7, 5.01 µM.
In the case of `C=C1C(=O)O[C@H]2[C@H]1CC/C(COC(=O)N1CCC(F)(F)CC1)=C\CC[C@@]1(C)O[C@@H]21`, the GI50 in [1] turned out to be 1.98 µM; in data set [2] it was 1.45 µM; in data set [3], 2.69 µM; in the data set on IGROV-1, 2.31 µM; with SNB-75, 6.13 µM; with NCI-H522, 1.25 µM. Further, the GI50 is 2.03 µM in the data set with CAKI-1; 1.69 µM in data set [11]; 1.38 µM in the data set with SR; 1.9 µM in the data set with Malme-3M; 1.98 µM in data set [4]; 0.46 µM with MDA-MB-435. Also, the GI50 with ACHN came to 1.79 µM; in the data set with T47D it was 3.07 µM; in the data set with SW-620, 1.46 µM; in data set [5] it was 2.06 µM; in data set [6], 1.41 µM; in the data set on HL-60(TB), 2.04 µM. In addition, the GI50 with TK-10 is 2.6 µM; in the data set on M14, 2.84 µM; with MDA-MB-468 it was 0.57 µM; in data set [8], 2.23 µM; in the data set on K562, 3.45 µM; in the data set with CCRF-CEM, 0.68 µM. Besides, the concentration for 50% growth inhibition (GI50) turned out to be 2.44 µM in the data set with DU-145, 1.2 µM in data set [9], 2.05 µM in data set [10] and 1.62 µM in the data set with MCF7. Besides, the half-life in data set [7] is 8 h.
For `C=C1C(=O)O[C@@H]2C3O[C@]3(C)CC/C=C(\C)CC[C@@H]12` (stereo not given in full), the GI50 (in the data set with CAKI-1; in [6]) was 10 µM throughout.

As a reminder, the GI50 is the concentration that inhibits growth by half. A lower GI50 goes with greater sensitivity of the cells. As usually defined, the half-life is how long it takes for the measured level to halve. Low readings indicate rapid decline, high ones slow decline.
